For 29 compounds, relative luminescence ratio results are on record in PubChem BioAssay AID624302 (The Scripps Research Institute Molecular Screening Center, 2012).

The structures appear in SMILES notation. The source made the active and inactive calls.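 Rule for the calls: active = relative luminescence ratio of 1.25 or more at any tested dose; inactive = ratio below 1.25 at every dose.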

Nuclear receptor subfamily 0 group B member 1 (Homo sapiens), sequence (P51843 207-470 limits assumed): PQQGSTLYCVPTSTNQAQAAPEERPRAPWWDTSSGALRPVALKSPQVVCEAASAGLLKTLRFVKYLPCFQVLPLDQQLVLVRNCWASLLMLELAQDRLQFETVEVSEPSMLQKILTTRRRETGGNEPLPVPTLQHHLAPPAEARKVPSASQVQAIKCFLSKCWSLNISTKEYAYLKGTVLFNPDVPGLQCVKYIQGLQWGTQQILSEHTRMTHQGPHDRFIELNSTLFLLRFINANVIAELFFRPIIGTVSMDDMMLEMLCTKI

For this test, the target named is Nuclear receptor subfamily 0 group B member 1 (Homo sapiens) (UniProt P51843). As to the kind of experiment: relief of Gal4-DAX1 luciferase repression – cell-based, luminescence, HEK293, powder samples, assay provider, dose response (AID 624302). The settings on record: luciferase reporter luminescence, at 100 µM, stronger effect = higher value. In a few lines:
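test system = HEK293 with GAL4-DAX1 fusion and Gal4-tk-luc reporter | signal = luciferase reporter luminescence | compound dosing = 100 µM, plus three 1:2 steps starting 50 µM | controls = DMSO vehicle wells as reference | read-out basis = luminescence ratio versus DMSO wells, higher with DAX1 derepression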
Take `O=C(Nc1ccc2c(c1)OCCO2)c1ccc2ccccc2c1`: the relative luminescence ratio was 0.02 (inactive). Then `Cn1c(=O)n(C)c2cc(C(=O)Nc3ccc4c(c3)OCCO4)ccc21`, with 2.25.

`COc1ccc(OC)c(C(C)NC(=O)c2c(F)cccc2Cl)c1` (centres undefined): the relative luminescence ratio is 0.51 (inactive). Then `O=C(Cc1cccs1)Nc1ccc2c(c1)OCO2`, with 0.62 (inactive). Consider `Cc1occc1C(=O)Nc1ccc2c(c1)OCO2`, for which the relative luminescence ratio was 0.21 (inactive). Then `COc1cccc(C(=O)Nc2ccc3c(c2)OCCO3)c1`, with 0.02 (inactive).

With `O=C(Nc1ccc2c(c1)OCO2)c1ccc(C2SCC(=O)N2Cc2ccccc2)cc1` (centres undefined), the relative luminescence ratio is 0.01 (inactive). Then `O=C(Nc1ccc2c(c1)OCO2)c1cccs1`, with 0.38 (inactive); and `COc1ccc(OC)c(C(C)NC(=O)c2cccc(F)c2)c1` (centres undefined), with 0.63 (inactive); and `Cn1c(=O)n(C)c2cc(C(=O)Nc3ccc4c(c3)OCO4)ccc21`, with 1.77. For the compound `O=C(Nc1ccc2c(c1)OCO2)c1ccc2ccccc2c1`, the relative luminescence ratio is 0.02 (inactive). The figure for `COc1cccc(C(=O)Nc2ccc3c(c2)OCO3)c1` is 0.16 (inactive); for `COc1ccc(OC)c(C(C)NC(=O)c2ccccc2Cl)c1` (centres undefined) it is 0.39 (inactive); for `COc1ccc(OC)c(C(C)NC(=O)c2cccc(C)c2)c1` (centres undefined) it is 0.23 (inactive). Then `COc1ccc(OC)c(C(C)NC(=O)c2cccc3ccccc23)c1` (centres undefined), with 0.01 (inactive); and `COc1ccc(OC)c(C(C)NC(=O)c2ccc(C)cc2)c1` (centres undefined), with 0.38 (inactive). The figure for `Cc1cc(C(=O)Nc2ccc3c(c2)OCO3)cs1` is 0.26 (inactive). On to `COc1ccc(OC)c(C(C)NC(=O)c2ccccc2F)c1` (centres undefined), for which the relative luminescence ratio is 0.39 (inactive). Regarding `COc1ccc(OC)c(C(C)NC(=O)c2ccc(Cl)cc2)c1` (centres undefined), the relative luminescence ratio was 0.3 (inactive).

With `CSc1ccccc1C(=O)Nc1ccc2c(c1)OCO2`, the relative luminescence ratio was 0.41 (inactive). The figure for `COc1ccc(OC)c(C(C)NC(=O)c2ccccc2C)c1` (centres undefined) is 0.42 (inactive); for `CN(C)c1cccc(C(=O)Nc2ccc3c(c2)OCCO3)c1` it is 0.05 (inactive).

For `COc1cccc(C(=O)NC(C)c2cc(OC)ccc2OC)c1` (centres undefined), the relative luminescence ratio is 0.3 (inactive).

With `COc1ccc(OC)c(C(C)NC(=O)c2ccc(F)cc2)c1` (centres undefined), the relative luminescence ratio is 0.33 (inactive).

For the compound `O=C(Nc1ccc2c(c1)OCO2)c1ccc(C2SCC(=O)N2Cc2ccco2)cc1` (centres undefined), the relative luminescence ratio was 0.01 (inactive). Then `COc1ccc(OC)c(C(C)NC(=O)c2ccc(C(C)(C)C)cc2)c1` (centres undefined), with 0.1 (inactive). The figure for `CSc1ccccc1C(=O)Nc1ccc2c(c1)OCCO2` is 0.51 (inactive); for `COc1ccc(OC)c(C(C)NC(=O)c2ccc3c(c2)OCCO3)c1` (centres undefined) it is 0.31 (inactive). `COc1ccc(OC)c(C(C)NC(=O)c2ccccc2)c1` (centres undefined): the relative luminescence ratio is 0.46 (inactive).
